According to ChEMBL document CHEMBL5653631, “A Potent and Selective ULK1 Inhibitor Suppresses Autophagy and Sensitizes Cancer Cells to Nutrient Stress” (iScience, 2018):

Columns and labels:
[1] = biological target: Misshapen-like kinase 1 (Homo sapiens) (UniProt Q8N4C8); experiment: Inhibition of human recombinant MINK at 40 nM in presence of ATP by radiometric assay relative to control
[2] = biological target: Rho-associated protein kinase 2 (Homo sapiens) (UniProt O75116); experiment: Inhibition of human recombinant ROCK2 at 40 nM in presence of ATP by radiometric assay relative to control
[3] = biological target: Protein kinase C iota type (Homo sapiens) (UniProt P41743); experiment: Inhibition of human recombinant PKCi at 40 nM related to control ULK1
[4] = biological target: Tyrosine-protein kinase receptor UFO (Homo sapiens) (UniProt P30530); experiment: Inhibition of human recombinant AXL at 500 nM in presence of ATP by radiometric assay relative to control
Outline: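 Panel of 327 recombinant human kinases, each assayed in vitro by radiometric activity assay in duplicate at a single inhibitor concentration per compound, chosen with reference to its ULK1 inhibition. Activity remaining was expressed as percent of vehicle control, and percent inhibition was calculated as 100 minus percent activity remaining.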

[5] = biological target: T1, Serine/threonine-protein kinase DCLK2 (Homo sapiens) (UniProt Q8N568); experiment: Inhibition of human recombinant DCAMKL2 at 500 nM in presence of ATP by radiometric assay relative to control
T1 sequence (whole entry): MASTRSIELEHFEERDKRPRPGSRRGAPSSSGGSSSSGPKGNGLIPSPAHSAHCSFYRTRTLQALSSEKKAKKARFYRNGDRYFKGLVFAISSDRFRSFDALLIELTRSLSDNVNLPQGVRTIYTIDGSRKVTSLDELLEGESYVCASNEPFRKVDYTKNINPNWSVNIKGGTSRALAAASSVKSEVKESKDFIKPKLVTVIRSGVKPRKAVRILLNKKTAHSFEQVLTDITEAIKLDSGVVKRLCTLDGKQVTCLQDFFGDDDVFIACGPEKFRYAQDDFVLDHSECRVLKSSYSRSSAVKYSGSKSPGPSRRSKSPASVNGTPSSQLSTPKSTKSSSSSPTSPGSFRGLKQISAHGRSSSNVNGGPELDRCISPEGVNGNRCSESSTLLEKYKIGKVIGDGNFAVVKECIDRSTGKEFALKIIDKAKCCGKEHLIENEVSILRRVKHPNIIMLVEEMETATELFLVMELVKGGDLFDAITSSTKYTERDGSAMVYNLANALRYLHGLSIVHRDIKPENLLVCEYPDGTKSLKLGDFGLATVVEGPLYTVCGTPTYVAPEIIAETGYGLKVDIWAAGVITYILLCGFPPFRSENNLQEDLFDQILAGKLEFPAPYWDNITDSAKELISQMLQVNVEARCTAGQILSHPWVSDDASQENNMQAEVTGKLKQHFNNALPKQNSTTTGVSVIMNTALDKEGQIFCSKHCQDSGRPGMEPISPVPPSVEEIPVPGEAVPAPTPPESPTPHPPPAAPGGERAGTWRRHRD

[6] = biological target: T2, Homeodomain-interacting protein kinase 4 (Homo sapiens) (UniProt Q8NE63); experiment: Inhibition of human recombinant HIPK4 at 500 nM in presence of ATP by radiometric assay relative to control
T2 sequence (whole entry): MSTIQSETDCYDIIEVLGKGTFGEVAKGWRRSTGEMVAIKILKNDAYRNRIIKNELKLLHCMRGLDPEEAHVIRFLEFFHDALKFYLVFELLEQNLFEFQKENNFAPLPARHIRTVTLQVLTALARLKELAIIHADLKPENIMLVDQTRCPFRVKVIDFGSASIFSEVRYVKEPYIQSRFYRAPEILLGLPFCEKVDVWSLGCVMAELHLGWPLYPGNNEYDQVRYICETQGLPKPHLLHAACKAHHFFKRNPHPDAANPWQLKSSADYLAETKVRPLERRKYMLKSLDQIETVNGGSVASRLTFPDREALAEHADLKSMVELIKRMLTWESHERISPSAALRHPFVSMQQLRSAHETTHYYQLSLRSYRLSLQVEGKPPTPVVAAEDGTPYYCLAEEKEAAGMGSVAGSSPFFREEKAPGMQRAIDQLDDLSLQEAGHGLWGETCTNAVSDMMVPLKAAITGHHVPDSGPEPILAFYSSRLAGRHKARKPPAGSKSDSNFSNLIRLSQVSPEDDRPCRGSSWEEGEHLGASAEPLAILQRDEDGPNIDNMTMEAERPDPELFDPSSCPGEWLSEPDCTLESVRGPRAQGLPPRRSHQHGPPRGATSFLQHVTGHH

[7] = biological target: Protein kinase C eta type (Homo sapiens) (UniProt P24723); experiment: Inhibition of human recombinant PKCH at 500 nM in presence of ATP by radiometric assay relative to control
[8] = biological target: T3, Dual specificity protein kinase TTK (Homo sapiens) (UniProt P33981); experiment: Inhibition of human recombinant TTK at 500 nM in presence of ATP by radiometric assay relative to control
T3 sequence (whole entry): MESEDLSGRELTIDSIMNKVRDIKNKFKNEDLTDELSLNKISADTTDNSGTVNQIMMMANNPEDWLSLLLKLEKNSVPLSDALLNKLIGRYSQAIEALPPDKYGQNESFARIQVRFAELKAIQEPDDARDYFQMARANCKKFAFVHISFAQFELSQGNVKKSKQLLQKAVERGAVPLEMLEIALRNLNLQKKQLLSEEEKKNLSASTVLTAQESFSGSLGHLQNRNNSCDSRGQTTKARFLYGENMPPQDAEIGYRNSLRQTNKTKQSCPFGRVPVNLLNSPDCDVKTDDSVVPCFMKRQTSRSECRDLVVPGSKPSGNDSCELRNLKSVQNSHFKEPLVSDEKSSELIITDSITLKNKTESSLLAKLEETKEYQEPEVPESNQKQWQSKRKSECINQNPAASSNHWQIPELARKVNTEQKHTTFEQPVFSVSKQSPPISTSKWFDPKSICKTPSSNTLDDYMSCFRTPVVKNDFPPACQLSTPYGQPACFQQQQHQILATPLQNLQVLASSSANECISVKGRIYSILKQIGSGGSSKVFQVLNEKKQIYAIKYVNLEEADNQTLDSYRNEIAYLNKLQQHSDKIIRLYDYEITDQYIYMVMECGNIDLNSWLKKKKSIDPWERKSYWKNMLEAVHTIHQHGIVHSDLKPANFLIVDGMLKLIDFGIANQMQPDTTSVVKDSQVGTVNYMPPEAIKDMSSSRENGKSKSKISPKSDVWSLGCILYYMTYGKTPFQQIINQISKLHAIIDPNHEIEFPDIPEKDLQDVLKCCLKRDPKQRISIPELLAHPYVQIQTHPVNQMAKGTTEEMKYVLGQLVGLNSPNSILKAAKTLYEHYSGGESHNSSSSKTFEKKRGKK

[9] = biological target: Serine/threonine-protein kinase NIM1 (Homo sapiens) (UniProt Q8IY84); experiment: Inhibition of human recombinant NIM1 at 500 nM related to control ULK1
Serine/threonine-protein kinase NIM1 (Homo sapiens), sequence (Q8IY84 whole entry): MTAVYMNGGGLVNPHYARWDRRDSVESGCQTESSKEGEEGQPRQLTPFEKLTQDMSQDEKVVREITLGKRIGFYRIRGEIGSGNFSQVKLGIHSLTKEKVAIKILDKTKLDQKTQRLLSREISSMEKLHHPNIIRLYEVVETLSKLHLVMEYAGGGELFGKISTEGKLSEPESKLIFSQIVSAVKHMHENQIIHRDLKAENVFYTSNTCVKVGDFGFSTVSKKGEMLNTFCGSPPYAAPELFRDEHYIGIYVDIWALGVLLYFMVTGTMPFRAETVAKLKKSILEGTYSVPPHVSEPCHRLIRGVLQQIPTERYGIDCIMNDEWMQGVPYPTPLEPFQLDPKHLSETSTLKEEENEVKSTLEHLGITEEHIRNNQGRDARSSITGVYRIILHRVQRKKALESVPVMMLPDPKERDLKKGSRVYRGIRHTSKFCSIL

Rho-associated protein kinase 2 (Homo sapiens), sequence (O75116 whole entry, looked up): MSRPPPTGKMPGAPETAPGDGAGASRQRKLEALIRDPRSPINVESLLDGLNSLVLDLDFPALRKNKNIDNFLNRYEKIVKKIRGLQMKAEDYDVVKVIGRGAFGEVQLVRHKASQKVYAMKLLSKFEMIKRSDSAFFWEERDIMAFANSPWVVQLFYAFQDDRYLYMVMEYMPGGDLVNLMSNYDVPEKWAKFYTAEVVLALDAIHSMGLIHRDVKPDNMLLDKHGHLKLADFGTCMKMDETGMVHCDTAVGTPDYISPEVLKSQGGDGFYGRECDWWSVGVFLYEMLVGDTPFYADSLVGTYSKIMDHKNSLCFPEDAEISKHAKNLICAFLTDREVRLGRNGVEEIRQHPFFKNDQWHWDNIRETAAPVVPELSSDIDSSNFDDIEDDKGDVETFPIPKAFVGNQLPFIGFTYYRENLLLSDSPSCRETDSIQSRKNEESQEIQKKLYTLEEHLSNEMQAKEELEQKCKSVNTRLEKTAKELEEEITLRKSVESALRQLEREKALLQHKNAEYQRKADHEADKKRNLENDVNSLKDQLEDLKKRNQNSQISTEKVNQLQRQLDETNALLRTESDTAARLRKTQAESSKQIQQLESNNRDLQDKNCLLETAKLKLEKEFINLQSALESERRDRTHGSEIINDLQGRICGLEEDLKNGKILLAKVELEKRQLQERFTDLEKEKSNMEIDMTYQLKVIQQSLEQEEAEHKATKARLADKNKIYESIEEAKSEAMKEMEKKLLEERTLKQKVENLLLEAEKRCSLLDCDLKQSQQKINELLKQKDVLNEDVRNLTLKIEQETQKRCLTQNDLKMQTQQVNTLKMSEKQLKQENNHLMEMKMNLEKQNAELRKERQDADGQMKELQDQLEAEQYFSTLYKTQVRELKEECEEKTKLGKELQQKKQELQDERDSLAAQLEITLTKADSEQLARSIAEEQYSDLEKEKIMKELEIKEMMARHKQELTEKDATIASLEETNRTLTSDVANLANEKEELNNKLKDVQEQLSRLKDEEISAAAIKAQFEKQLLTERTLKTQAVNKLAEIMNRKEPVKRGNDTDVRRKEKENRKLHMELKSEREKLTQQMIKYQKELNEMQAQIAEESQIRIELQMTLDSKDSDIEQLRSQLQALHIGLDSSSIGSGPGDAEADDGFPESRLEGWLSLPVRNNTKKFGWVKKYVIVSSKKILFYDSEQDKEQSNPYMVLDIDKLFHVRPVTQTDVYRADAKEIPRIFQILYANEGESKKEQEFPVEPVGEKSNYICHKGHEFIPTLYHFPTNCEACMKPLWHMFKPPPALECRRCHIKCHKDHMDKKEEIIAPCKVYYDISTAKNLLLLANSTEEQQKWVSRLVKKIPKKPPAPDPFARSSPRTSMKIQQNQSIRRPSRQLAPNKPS
Tyrosine-protein kinase receptor UFO (Homo sapiens), sequence (P30530 whole entry): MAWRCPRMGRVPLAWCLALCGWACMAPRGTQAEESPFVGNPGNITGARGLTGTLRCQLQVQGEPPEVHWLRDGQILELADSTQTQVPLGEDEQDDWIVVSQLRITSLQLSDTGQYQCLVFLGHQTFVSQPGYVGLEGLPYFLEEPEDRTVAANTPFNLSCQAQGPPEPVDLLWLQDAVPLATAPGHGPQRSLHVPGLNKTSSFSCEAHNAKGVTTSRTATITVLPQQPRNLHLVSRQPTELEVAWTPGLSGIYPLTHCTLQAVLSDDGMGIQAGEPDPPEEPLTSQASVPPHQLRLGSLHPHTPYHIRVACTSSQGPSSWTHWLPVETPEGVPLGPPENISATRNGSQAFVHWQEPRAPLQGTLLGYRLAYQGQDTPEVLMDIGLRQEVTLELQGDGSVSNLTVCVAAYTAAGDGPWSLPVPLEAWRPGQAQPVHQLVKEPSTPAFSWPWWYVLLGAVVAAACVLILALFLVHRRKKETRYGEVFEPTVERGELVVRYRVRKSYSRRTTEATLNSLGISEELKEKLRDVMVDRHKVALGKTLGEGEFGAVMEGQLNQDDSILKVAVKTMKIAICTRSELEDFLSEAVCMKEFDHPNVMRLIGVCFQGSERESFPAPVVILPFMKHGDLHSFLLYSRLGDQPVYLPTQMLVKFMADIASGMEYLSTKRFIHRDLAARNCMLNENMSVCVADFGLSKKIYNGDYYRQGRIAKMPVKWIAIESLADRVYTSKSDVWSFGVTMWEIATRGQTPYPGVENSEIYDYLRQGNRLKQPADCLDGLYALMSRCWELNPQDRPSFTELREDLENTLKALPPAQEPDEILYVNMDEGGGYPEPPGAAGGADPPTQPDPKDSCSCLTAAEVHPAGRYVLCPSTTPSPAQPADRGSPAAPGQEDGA
Protein kinase C eta type (Homo sapiens), sequence (P24723 whole entry): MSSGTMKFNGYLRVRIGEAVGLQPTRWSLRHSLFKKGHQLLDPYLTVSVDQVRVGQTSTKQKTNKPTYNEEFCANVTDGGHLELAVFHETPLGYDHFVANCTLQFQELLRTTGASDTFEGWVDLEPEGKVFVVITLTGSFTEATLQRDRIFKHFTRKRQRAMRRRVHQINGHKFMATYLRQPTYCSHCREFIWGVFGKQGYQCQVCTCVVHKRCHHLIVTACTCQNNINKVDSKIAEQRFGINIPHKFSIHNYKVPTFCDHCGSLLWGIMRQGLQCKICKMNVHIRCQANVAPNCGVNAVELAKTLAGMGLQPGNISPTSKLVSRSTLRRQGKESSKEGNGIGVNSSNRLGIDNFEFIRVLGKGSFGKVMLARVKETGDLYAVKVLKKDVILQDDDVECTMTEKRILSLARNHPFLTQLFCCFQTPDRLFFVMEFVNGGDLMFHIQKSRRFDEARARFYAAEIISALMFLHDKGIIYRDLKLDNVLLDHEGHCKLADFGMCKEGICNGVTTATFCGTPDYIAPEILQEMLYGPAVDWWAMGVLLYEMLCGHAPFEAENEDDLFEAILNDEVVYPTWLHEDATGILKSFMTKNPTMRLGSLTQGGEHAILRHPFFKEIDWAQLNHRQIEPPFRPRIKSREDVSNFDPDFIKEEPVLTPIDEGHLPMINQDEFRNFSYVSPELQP
Misshapen-like kinase 1 (Homo sapiens), sequence (Q8N4C8 whole entry, looked up): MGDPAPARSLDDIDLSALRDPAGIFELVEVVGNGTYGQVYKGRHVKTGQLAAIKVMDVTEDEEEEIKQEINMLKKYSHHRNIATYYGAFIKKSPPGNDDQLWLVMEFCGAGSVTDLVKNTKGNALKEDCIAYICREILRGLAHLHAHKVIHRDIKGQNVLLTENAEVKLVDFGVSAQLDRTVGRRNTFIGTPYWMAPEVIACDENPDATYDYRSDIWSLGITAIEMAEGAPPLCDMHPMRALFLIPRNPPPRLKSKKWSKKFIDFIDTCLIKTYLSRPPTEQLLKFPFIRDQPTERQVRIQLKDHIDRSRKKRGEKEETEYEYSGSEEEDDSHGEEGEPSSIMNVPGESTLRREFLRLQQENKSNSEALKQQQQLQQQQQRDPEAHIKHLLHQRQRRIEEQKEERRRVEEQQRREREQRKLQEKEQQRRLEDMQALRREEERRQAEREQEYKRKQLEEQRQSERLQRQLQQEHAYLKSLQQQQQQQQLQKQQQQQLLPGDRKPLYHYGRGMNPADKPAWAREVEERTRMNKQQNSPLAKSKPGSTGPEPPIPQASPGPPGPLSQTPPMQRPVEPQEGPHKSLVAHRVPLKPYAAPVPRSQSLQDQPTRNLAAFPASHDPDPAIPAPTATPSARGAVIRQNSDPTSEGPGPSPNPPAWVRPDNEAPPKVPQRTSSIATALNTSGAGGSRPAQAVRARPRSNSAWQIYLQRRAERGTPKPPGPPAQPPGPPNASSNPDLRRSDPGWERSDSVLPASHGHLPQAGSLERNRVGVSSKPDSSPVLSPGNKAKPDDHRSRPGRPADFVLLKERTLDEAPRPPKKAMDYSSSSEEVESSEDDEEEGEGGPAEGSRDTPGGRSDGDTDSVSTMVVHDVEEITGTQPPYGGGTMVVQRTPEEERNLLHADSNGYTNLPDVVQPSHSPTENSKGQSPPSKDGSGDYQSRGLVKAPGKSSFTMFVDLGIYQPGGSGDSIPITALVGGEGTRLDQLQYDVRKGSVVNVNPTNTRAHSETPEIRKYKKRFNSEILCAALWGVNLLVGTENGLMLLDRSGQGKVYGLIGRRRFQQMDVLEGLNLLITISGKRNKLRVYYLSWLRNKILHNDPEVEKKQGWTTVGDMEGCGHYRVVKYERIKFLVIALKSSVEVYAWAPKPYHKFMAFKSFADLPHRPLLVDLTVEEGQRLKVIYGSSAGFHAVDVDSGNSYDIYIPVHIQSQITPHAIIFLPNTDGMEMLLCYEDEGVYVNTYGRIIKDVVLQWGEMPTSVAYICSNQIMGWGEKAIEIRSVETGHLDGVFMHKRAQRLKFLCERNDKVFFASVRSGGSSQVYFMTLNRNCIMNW

Compound	inhibition [1] [%]	inhibition [2] [%]	fold change (FC) [3]	inhibition [4] [%]	inhibition [5] [%]	inhibition [6] [%]	inhibition [7] [%]	inhibition [8] [%]	fold change (FC) [9]
O=C(N[C@@H](C1CC1)C(F)(F)F)c1cc(-c2cnn3cc(-c4ccc(F)cc4)cnc23)cs1	7	2	0						
CNC(=O)c1ccccc1Oc1nc(Nc2cc(OC)c(OC)c(OC)c2)ncc1Br				5	0	9	7	11	0
